Laboratory results from ChEMBL document CHEMBL3351736, “A promising camptothecin derivative: Semisynthesis, antitumor activity and intestinal permeability” (Eur J Med Chem, 2014).
Active and inactive are the calls of the source. The rule behind the calls is not given here.

Tests used:
[1] = test system: Caco-2; experiment: Induction of apoptosis in human Caco2 cells assessed as vital cells at 0.05 uM after 24 hrs by Annexin V/propidium iodide staining-based flow cytometric analysis (reference value: 96.67 +/- 1.02%); format: functional
[2] = test system: HeLa; experiment: Induction of apoptosis in human HeLa cells assessed as p53 phosphorylation at Ser15 by Western blotting analysis; format: functional, cell-based
Summary of the method: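 Cells treated 24 h. About 10^6 cells lysed on ice 15 min in Hepes pH 7.4/Triton X-100 buffer with phosphatase and protease inhibitors, then spun 13,000 × g. 30 µg protein run on 12% SDS-PAGE and blotted to nitrocellulose. Primary anti-phospho-p53 (Ser15) and anti-p53 at 1:1000 for 2 h at room temperature, then HRP secondary and ECL densitometry. Results referred to untreated control.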

[3] = test system: HeLa; experiment: Induction of apoptosis in human HeLa cells assessed as inhibition of DNA synthesis at 0.8 to 1.6 uM after 24 hrs by BrdU staining-based ELISA; format: functional, cell-based
Summary of the method: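 BrdU colorimetric cell proliferation ELISA. Cells seeded at 25,000 per well, compounds added 24 h after seeding and incubated 24 h. Cells fixed and the immunoassay run per kit. Absorbance read at 370-492 nm over 3 intervals of 5 min; absorbance difference proportional to BrdU incorporation. Mean of three separate experiments in triplicate, compared with untreated control.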

[4] = test system: MDA-MB-231; experiment: Cytotoxicity against human MDA-MB-231 cells after 24 hrs by MTT assay; format: functional, cell-based; conditions: MDA-MB-231, 24 h
Summary of the method: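 Cells seeded at 25000 per well and held 24 h at 37 °C in 5% CO2. Medium was then renewed and compounds added at increasing concentrations (DMSO 0.1%, or water for topotecan) for 24 h. MTT solution (5 mg/mL) was added for 3 h at 37 °C, then absorbance read at 570 nm, corrected at 630 nm. IC50 in µM.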

[5] = test system: Small intestine; experiment: Effective permeability in Wistar rat small intestine assessed as absorption rate coefficient at 50 uM measured after 5 mins in every 5 min interval up to 30 mins; format: ADME, tissue-based
Summary of the method: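 Male Wistar rats fasted 2 h with water available, then anaesthetised with diazepam (1.67 mg/kg), ketamine (50 mg/kg) and atropine (1 mg/kg) and kept at 37°C on a heated surface. In situ intestinal perfusion. Perfusate sampled from 5 min at 5 min intervals up to 30 min. Absorption rate constant (Ka) and Peff derived.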

[6] = Efflux ratio of effective permeability from basolateral to apical side over apical to basolateral side in human Caco2 cells at 10 to 50 uM after 15 to 90 mins by HPLC analysis; format: ADME, cell-based; conditions: Caco-2
Summary of the method: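 Caco-2 monolayers (400,000 cells per polycarbonate transwell insert, 0.4 µm pores) grown in DMEM for 19-22 days at 37 °C and 5% CO2. TEER was checked before and after each run. Compound was placed on the donor side and buffer on the receiver side, in both apical-to-basal and basal-to-apical directions, at 37 °C with 50 rpm orbital shaking. Receiver samples were taken at 15, 30, 60 and 90 min with buffer replaced, and donor samples at start and end. Analysis was by HPLC; three independent experiments.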

[7] = test system: Caco-2; experiment: Induction of apoptosis in human Caco2 cells assessed as necrotic cells at 0.05 uM after 24 hrs by Annexin V/propidium iodide staining-based flow cytometric analysis (reference value: 0.41 +/- 0.02%); format: functional
[8] = test system: Caco-2; experiment: Induction of apoptosis in human Caco2 cells assessed as vital cells at 0.5 uM after 24 hrs by Annexin V/propidium iodide staining-based flow cytometric analysis (reference value: 96.67 +/- 1.02%); format: functional
[9] = Permeability from basolateral to apical side in human Caco2 cells at 10 to 50 uM after 15 to 90 mins by HPLC analysis; format: ADME, cell-based; conditions: caco-2, 50 µM
Summary of the method: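 Caco-2 cells seeded at 400,000 per polycarbonate transwell insert (0.4 μm pore) and grown in DMEM for 19-22 days to confluence at 37°C, 5% CO2. TEER checked before and after each run. Compound in donor chamber, buffer in receiver. Run at 37°C with 50 rpm orbital shaking. Receiver sampled at 15, 30, 60 and 90 min with buffer replacement; donor sampled at start and end. HPLC quantitation; three independent experiments.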

[10] = test system: Caco-2; experiment: Induction of apoptosis in human Caco2 cells assessed as vital cells at 0.5 uM after 48 hrs by Annexin V/propidium iodide staining-based flow cytometric analysis (reference value: 96.67 +/- 1.02%); format: functional
[11] = test system: Caco-2; experiment: Induction of apoptosis in human Caco2 cells assessed as early apoptotic cells at 0.05 uM after 48 hrs by Annexin V/propidium iodide staining-based flow cytometric analysis (reference value: 0.72 +/- 0.03%); format: functional

SMILES: CC[C@@]1(O)C(=O)OCc2c1cc1n(c2=O)Cc2cc3c(CN(C)C)c(O)ccc3nc2-1.Cl [TOPOTECAN HYDROCHLORIDE]
- Activity [1]: 71.4%
- Activity [2]: inactive
- Activity [3]: Active
- IC50 [4]: 0.473 µM
- Ka [5]: 2.25 h⁻¹
- efflux ratio at up to 50 µM [6]: > 1
- Activity [7]: 3.64%
- Activity [8]: 53.08%
- permeability [9]: permeable
- Activity [10]: 38.26%
- Activity [11]: 2.36%
